Assay results published in the array DNA melting data of Ke et al. (doi:10.1101/2024.01.08.574731).

Columns and labels:
[1] = folding enthalpy; higher = less favourable; fluorescence melt of hairpins on a sequencing array, two-state fit; settings: sodium 0.088 M
Method in brief: (§1)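 In 50 mM Na-HEPES pH 8.0 containing 25 mM NaCl, hairpins from the library on a sequenced MiSeq flow cell were imaged for Cy3 fluorescence at 2.5 °C steps up to 60 °C, with Cy3 and quencher oligos annealed. After normalisation to pre-quench Cy3 and to control constructs, two-state fits with bootstrapping gave melting temperature and folding enthalpy. Four replicates were combined by inverse-variance weighting, and fitted temperatures were shifted up by 9.35 °C to match UV melts.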

[2] = melting temperature; fluorescence melt of hairpins on a sequencing array, two-state fit, raised by 9.35 °C to match UV melts; settings: sodium 0.088 M
Method in brief: as §1

Row | Sequence | folding enthalpy [1] | Tm [2]
1 | GATCTTAACGAAGATC ((((((....)))))) | -29.9 kcal/mol | 40 °C
2 | GATCTTAAGGAAGATC ((((((....)))))) | -23.1 kcal/mol | 39.1 °C
3 | GATCTTAAGTAAGATC ((((((....)))))) | -25.5 kcal/mol | 42.8 °C
4 | GATCTTAATTAAGATC ((((((....)))))) | -32.1 kcal/mol | 44.7 °C
5 | GATCTTACAGAAGATC ((((((....)))))) | -31.8 kcal/mol | 38.4 °C
6 | GATCTTACCAAAGATC ((((((....)))))) | -34.6 kcal/mol | 44.5 °C
7 | GATCTTACTGAAGATC ((((((....)))))) | -26.9 kcal/mol | 42.2 °C
8 | GATCTTAGACAAGATC ((((((....)))))) | -30.2 kcal/mol | 37.3 °C
9 | GATCTTAGGAAAGATC ((((((....)))))) | -26.5 kcal/mol | 38.6 °C
10 | GATCTTAGGAAGATC ((((((...)))))) | -30.5 kcal/mol | 43.3 °C
11 | GATCTTAGTAAGATC ((((((...)))))) | -27.6 kcal/mol | 42.5 °C
12 | GATCTTATAAAGATC ((((((...)))))) | -29.4 kcal/mol | 44 °C
13 | GATCTTATAGAAGATC ((((((....)))))) | -30 kcal/mol | 39.5 °C
14 | GATCTTATTAAAGATC ((((((....)))))) | -30.7 kcal/mol | 42.8 °C
15 | GATCTTATTAAGATC ((((((...)))))) | -34 kcal/mol | 45 °C
16 | GATCTTCAGAAAGATC ((((((....)))))) | -29.7 kcal/mol | 41.7 °C
17 | GATCTTCAGCAAGATC ((((((....)))))) | -24.6 kcal/mol | 38.9 °C
18 | GATCTTCAGTAAGATC ((((((....)))))) | -30.6 kcal/mol | 40.7 °C
19 | GATCTTCATTAAGATC ((((((....)))))) | -35.4 kcal/mol | 41.5 °C
20 | GATCTTCCAAAAGATC ((((((....)))))) | -32 kcal/mol | 41.7 °C
21 | GATCTTCCTAAAGATC ((((((....)))))) | -31.7 kcal/mol | 43.7 °C
22 | GATCTTCCTGAAGATC ((((((....)))))) | -39.8 kcal/mol | 51.2 °C
23 | GATCTTCCTTAAGATC ((((((....)))))) | -27.8 kcal/mol | 42.1 °C
24 | GATCTTCGACAAGATC ((((((....)))))) | -26.7 kcal/mol | 38.6 °C

Row | Sequence | folding enthalpy [1] | Tm [2]
25 | GATCTTCGAGAAGATC ((((((....)))))) | -42 kcal/mol | 50.8 °C
26 | GATCTTCGATAAGATC ((((((....)))))) | -24.7 kcal/mol | 40.2 °C
27 | GATCTTCGCCAAGATC ((((((....)))))) | -33.7 kcal/mol | 42 °C
28 | GATCTTCGGGAAGATC ((((((....)))))) | -36.2 kcal/mol | 49.5 °C
29 | GATCTTCGGTAAGATC ((((((....)))))) | -34 kcal/mol | 41.3 °C
30 | GATCTTCTCAAAGATC ((((((....)))))) | -33.4 kcal/mol | 45.2 °C
31 | GATCTTCTCCAAGATC ((((((....)))))) | -29.8 kcal/mol | 41.1 °C
32 | GATCTTCTCGAAGATC ((((((....)))))) | -39 kcal/mol | 51.8 °C
33 | GATCTTCTTCAAGATC ((((((....)))))) | -27.7 kcal/mol | 43.5 °C
34 | GATCTTCTTGAAGATC ((((((....)))))) | -48 kcal/mol | 54 °C
35 | GATCTTGACAAGATC ((((((...)))))) | -38.6 kcal/mol | 46.1 °C
36 | GATCTTGACCAAGATC ((((((....)))))) | -38.3 kcal/mol | 49.3 °C
37 | GATCTTGACTAAGATC ((((((....)))))) | -44 kcal/mol | 49 °C
38 | GATCTTGAGCAAGATC ((((((....)))))) | -33.5 kcal/mol | 44.4 °C
39 | GATCTTGCCGAAGATC ((((((....)))))) | -28.1 kcal/mol | 46.1 °C
40 | GATCTTGCGAAGATC ((((((...)))))) | -23.7 kcal/mol | 42.8 °C
41 | GATCTTGGAAACAAGATC (((((((....))))))) | -42.3 kcal/mol | 55.9 °C
42 | GATCTTGGTGAAGATC ((((((....)))))) | -27.2 kcal/mol | 45.4 °C
43 | GATCTTGTCGAAGATC ((((((....)))))) | -27.4 kcal/mol | 46.4 °C
44 | GATCTTGTCTAAGATC ((((((....)))))) | -40.6 kcal/mol | 48.4 °C
45 | GATCTTGTGAAAGATC ((((((....)))))) | -37.3 kcal/mol | 51.2 °C
46 | GATCTTTAATAAGATC ((((((....)))))) | -31.1 kcal/mol | 40.9 °C
47 | GATCTTTATAAAGATC ((((((....)))))) | -38.4 kcal/mol | 45.5 °C
48 | GATCTTTCACAAGATC ((((((....)))))) | -30.5 kcal/mol | 43.1 °C

Row | Sequence | folding enthalpy [1] | Tm [2]
49 | GATCTTTCCCAAGATC ((((((....)))))) | -33.4 kcal/mol | 42.6 °C
50 | GATCTTTCCGAAGATC ((((((....)))))) | -33.1 kcal/mol | 46.4 °C
51 | GATCTTTCGTAAGATC ((((((....)))))) | -30.6 kcal/mol | 44.4 °C
52 | GATCTTTTGAAAGATC ((((((....)))))) | -28.3 kcal/mol | 44.7 °C
53 | GATCTTTTGTAAGATC ((((((....)))))) | -31.1 kcal/mol | 44.2 °C
54 | GATGACCGAAAGGTAATC (((.(((....))).))) | -23.4 kcal/mol | 47.1 °C
55 | GATGACCGAAAGGTATC (((.(((....)))))) | -16.6 kcal/mol | 34.7 °C
56 | GATGACCGAAAGGTGATC (((.(((....))).))) | -26.9 kcal/mol | 47.7 °C
57 | GATGACGAAAGTCACATC ((((((....)))..))) | -8.72 kcal/mol | 29.2 °C
58 | GATGACGAAAGTCGAATC ((((((....)))..))) | -13.7 kcal/mol | 33 °C
59 | GATGACGAAAGTCGATC ((((((....))).))) | -18.8 kcal/mol | 45.2 °C
60 | GATGACGAAAGTCGTATC ((((((....)))..))) | -12.1 kcal/mol | 36 °C
61 | GATGACGAAAGTCTCATC ((((((....)))..))) | -9.72 kcal/mol | 32.5 °C
62 | GATGACGAAAGTCTTATC ((((((....)))..))) | -12.4 kcal/mol | 25.5 °C
63 | GATGACGGAAACGTCGTC ((.((((....)))).)) | -43.3 kcal/mol | 52.8 °C
64 | GATGAGAAATCATC (((((....))))) | -20.6 kcal/mol | 39.8 °C
65 | GATGAGCGAAAGCTTATC (((.(((....))).))) | -28.3 kcal/mol | 49.1 °C
66 | GATGAGGGAAACCTCACC (.(((((....))))).) | -15.7 kcal/mol | 35.5 °C
67 | GATGATGGAAACATCATC (((((((....))))))) | -45 kcal/mol | 58.1 °C
68 | GATGCACGAAAGTGATC (((.(((....)))))) | -13.6 kcal/mol | 36.6 °C
69 | GATGCAGAAATGCATC ((((((....)))))) | -36.7 kcal/mol | 58.7 °C
70 | GATGCAGCGAAAGCTATC (((..(((....)))))) | -9.06 kcal/mol | 24.7 °C
71 | GATGCAGGAAACTGCATC (((((((....))))))) | -43.6 kcal/mol | 64.7 °C
72 | GATGCCGAAAGGCCTATC ((((((....)))..))) | -6.67 kcal/mol | 24 °C

Row | Sequence | folding enthalpy [1] | Tm [2]
73 | GATGCCGAAAGGCGGATC ((((((....)))..))) | -10.5 kcal/mol | 40.5 °C
74 | GATGCGCCGAAAGGCATC (((..(((....)))))) | -12.4 kcal/mol | 31.4 °C
75 | GATGCGGGAAACCGCGTC ((.((((....)))).)) | -19.2 kcal/mol | 59.9 °C
76 | GATGCGGGAAACCGTGTC ((..(((....)))..)) | -26.3 kcal/mol | 43.7 °C
77 | GATGCGGGAAACTGCGTC ((.((.(....).)).)) | -21.1 kcal/mol | 44.2 °C
78 | GATGGAGGAAACCCCATC (((((.(....).))))) | -31.6 kcal/mol | 43 °C
79 | GATGGCCGAAAGGCGATC (((.(((....))).))) | -23.9 kcal/mol | 52.8 °C
80 | GATGGCGAAAGCCCGATC ((((((....)))..))) | -9.89 kcal/mol | 27.7 °C
81 | GATGGCGAAAGCCGATC ((((((....))).))) | -15.4 kcal/mol | 47.6 °C
82 | GATGGGAAACCATC (((((....))))) | -26.5 kcal/mol | 49.9 °C
83 | GATGGGACGAAAGTCATC (((..(((....)))))) | -15.4 kcal/mol | 31.9 °C
84 | GATGGGCGAAAGCCTATC (((.(((....))).))) | -22.3 kcal/mol | 53.9 °C
85 | GATGGGGAAACCCATC ((((((....)))))) | -34.2 kcal/mol | 57.8 °C
86 | GATGGGGGAAACCCCACC (.(((((....))))).) | -12.6 kcal/mol | 39.9 °C
87 | GATGGGGGAAACCCTATC (((.(((....))).))) | -23.4 kcal/mol | 45 °C
88 | GATGTACCGAAAGGTATC (((..(((....)))))) | -14 kcal/mol | 32.2 °C
89 | GATGTAGGAAACTACATC (((((((....))))))) | -40.4 kcal/mol | 54.6 °C
90 | GATGTAGGAAACTGCATC ((((.((....)).)))) | -34.6 kcal/mol | 45 °C
91 | GATGTCGCGAAAGCGATC (((..(((....)))))) | -8.5 kcal/mol | 31.1 °C
92 | GATGTGCGAAAGCAGATC (((.(((....))).))) | -32.7 kcal/mol | 52.5 °C
93 | GATGTGGGAAACCACACC (.(((((....))))).) | -14.1 kcal/mol | 39 °C
94 | GATGTGGGAAACCACGTC ((.((((....)))).)) | -26.5 kcal/mol | 51 °C
